# DDE Tn6 FP inh: DD(E)-Tn6 binding inhibition, primary FP screen. inhibition, % at 8.3 µM. P02675. AID 720509. hit rate 0.21% among 370,000. Fibrin DD(E) TRITC-Tn6 fluorescence polarization displacement;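 active = inhibition above a per-campaign cutoff: mean of compounds within control limits plus 3 SD, cut at about 15% in these data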;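 also: 0% = median of all compound wells on the plate and 100% = blocking peptide control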
# PLC-beta3 inh: inhibitors of human phospholipase C beta3 | Q01970 | Purified PLC-beta3, fluorogenic substrate, fluorescence | inhibition, % at 12.2 µM | hit rate 0.18% among 370,000 | AID 720704; in the data active = inhibition above about 11%;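 also: 0% = median of compound wells on plate and 100% = full blocker control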
# Target sequence (Q01970 whole entry, looked up): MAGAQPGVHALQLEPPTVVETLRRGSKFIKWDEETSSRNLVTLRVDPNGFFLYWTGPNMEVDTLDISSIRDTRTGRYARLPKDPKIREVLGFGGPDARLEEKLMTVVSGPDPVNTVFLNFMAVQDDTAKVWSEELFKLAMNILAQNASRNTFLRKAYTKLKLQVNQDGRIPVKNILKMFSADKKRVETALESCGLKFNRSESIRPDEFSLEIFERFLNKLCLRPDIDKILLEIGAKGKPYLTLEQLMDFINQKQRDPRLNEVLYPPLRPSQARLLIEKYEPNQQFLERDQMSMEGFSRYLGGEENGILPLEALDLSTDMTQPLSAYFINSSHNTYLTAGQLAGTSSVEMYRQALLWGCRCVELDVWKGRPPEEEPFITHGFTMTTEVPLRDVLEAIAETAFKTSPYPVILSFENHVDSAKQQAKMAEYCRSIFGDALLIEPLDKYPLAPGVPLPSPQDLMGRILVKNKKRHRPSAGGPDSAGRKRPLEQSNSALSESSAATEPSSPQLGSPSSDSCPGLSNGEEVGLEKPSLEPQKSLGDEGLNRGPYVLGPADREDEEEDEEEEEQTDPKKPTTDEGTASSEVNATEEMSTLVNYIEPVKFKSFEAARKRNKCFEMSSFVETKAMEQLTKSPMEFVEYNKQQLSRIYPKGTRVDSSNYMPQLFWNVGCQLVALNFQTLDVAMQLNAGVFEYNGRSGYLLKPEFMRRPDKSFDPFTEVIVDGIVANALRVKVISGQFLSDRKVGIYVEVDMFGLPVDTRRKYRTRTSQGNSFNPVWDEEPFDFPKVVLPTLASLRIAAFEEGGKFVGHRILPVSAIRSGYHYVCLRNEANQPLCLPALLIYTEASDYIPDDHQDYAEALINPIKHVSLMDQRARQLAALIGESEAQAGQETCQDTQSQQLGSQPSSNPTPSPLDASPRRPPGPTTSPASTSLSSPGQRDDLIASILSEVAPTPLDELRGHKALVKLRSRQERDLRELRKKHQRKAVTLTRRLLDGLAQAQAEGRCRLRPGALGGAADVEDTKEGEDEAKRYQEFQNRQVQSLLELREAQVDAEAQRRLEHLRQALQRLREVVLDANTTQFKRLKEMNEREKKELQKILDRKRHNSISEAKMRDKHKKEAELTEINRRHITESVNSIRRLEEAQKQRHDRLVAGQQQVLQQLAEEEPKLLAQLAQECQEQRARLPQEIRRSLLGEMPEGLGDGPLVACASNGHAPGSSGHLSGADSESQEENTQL
# DNA FID counter: fluorescent intercalator displacement, NS3 helicase counter-screen | DNA fluorescent intercalator displacement, fluorescence | inhibition, % at 7.9 µM | AID 1845 | hit rate 0.17% among 290,000; in the data active = inhibition above about 37%;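 also: 0% = vehicle and 100% = reference compound; higher means more ethidium bromide displaced from hairpin DNA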
# PLCg1 inh: blocks human PLC-gamma1 enzyme activity | P19174 | purified PLC-gamma1, fluorogenic substrate, fluorescence | inhibition, % at 12.2 µM | hit rate 0.84% among 370,000
# DDE Tn7 FP inh: disrupts Tn7 cyclic peptide binding to fibrin D-Dimer-E complex. hit rate 0.13% among 370,000. FP displacement of FITC-Tn7 peptide from fibrin DD(E); 0% = median of compound wells per plate. inhibition, % at 8.3 µM. P02675;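 active = inhibition above the mean of compounds falling within the control limits plus 3 SD of them, cut at about 14% in these data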;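 also: 0% = plate median of compound wells and 100% = 10 µM Aha-Tn7 peptide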
#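 Test system: human clot-derived fibrin DD(E) complex / Quantity: 2 µM final DD(E) protein / Incubation: 10 min plus 3 h, room temperature / Measured by: fluorescence polarization / Benchmarks: high control of 10 µM Aha-Tn7 peptide / Replicates: singlicate testing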
# PLCg1 ctr: inhibits human PLC-gamma1 in PLC-beta3 counter-screen | shares compounds with PLCg1 inh | inhibition, % at 12.3 µM | hit rate 3.1% among 3,300 | AID 743258 | purified PLC-gamma1, fluorogenic substrate, fluorescence
# PLCb3 confirm: human PLC-beta3 inhibition, confirmation | shares compounds with PLCg1 inh | purified PLC-beta3, fluorogenic substrate fluorescence | inhibition, % at 12.3 µM | hit rate 1% among 3,300 | AID 743261; in the data active = inhibition above about 11%
# * marks the source's active call; other numbers are inactive results; i = inactive; · = no result shown; ! = not confirmed by another sample. This is a sample that favours compounds with a hit; in the whole collection about 1.4% have one here. Rule as the data show it, unless noted: active = inhibition above about 9.5%; inactive = the rest.
SMILES,DDE Tn6 FP inh,PLC-beta3 inh,DNA FID counter,PLCg1 inh,DDE Tn7 FP inh,PLCg1 ctr,PLCb3 confirm
Cc1ccc(-n2c(=O)[nH]cc(C(=O)Nc3ccc4c(c3)OCCO4)c2=O)cc1C,7,-3,-2,-2,1,·,·
CC(/C=C/C(=O)c1ccc(C)cc1)=C\c1ccccc1,0,8,-3,10*,-2,-2,-3
CC1CCN(Cc2nc(-c3ccccc3)no2)CC1,1,0,-2,9,2,·,·
CCCC(C)C(=O)Nc1cccc(NC(C)=O)c1 (configuration not stated),5,8,1,12*,-3,-6,-3
COCC(O)CSc1c([N+](=O)[O-])nc(C)n1Cc1ccc(OC)c([N+](=O)[O-])c1 (configuration not stated),12,2,3,10*,-3,7,5
O=C(Nc1ccc(C(O)c2ccccc2)cc1)[C@@H]1O[C@H](CO)[C@H](O)[C@H](O)[C@H]1O (some centres not stated),2,8,·,14*,1,-7,-2
Cc1cccc(-n2nc([N+](=O)[O-])c(N3CCN(C(=O)c4ccco4)CC3)[n+]2[O-])c1,2,-5,-23,-1,0,·,·
COc1ccc(Cl)c(OC)c1C(=O)NC(=O)Nc1nc(C)nc(C)n1,-1,-6,-17,5,-1,·,·
COc1ccc(C(=O)NC(=S)Nc2cccc(NC(=O)c3ccco3)c2)cc1[N+](=O)[O-],5,5,8,13*,-9,-1,1
Cc1cc([N+](=O)[O-])nn1CCCC(=O)Nc1cc(Oc2ccccc2)cc([N+](=O)[O-])c1,-3,3,3,5,-6,·,·
Cc1ccc(C(NC(=O)c2cccc(S(=O)(=O)N3CCN(C)CC3)c2)c2ccccc2)cc1 (configuration not stated),-3,6,·,10*,-7,1,4
Cc1cccc(N/N=C2/COC(C)(C)CC2=O)c1,0,1,-1,3,3,·,·
O=C(c1ccco1)N1CCN=C1SCc1ccccc1Cl,-4,17*,-6,-2,-3,-1,1
C1=CC2(C=C1)OC21CCC2(C=CC3(C2)OC3C2CCCCC2)CC1 (configuration not stated),7,1,·,-2,0,·,·
CC(C)(C)N(NC(=O)Nc1ccccc1)C(=O)c1ccccc1,1,8,-2,13*,1,-4,2
O=C(O)c1ccc2c(c1)C(=O)/C(=C/c1ccccc1)C2=O,-10,-15,-7,-12,6,·,·
Cc1[nH]n(S(=O)(=O)Cc2ccccc2)c(=O)c1N=Nc1ccccc1Cl,3,1,1,12*,0,2,5
Cc1cc(C(=O)CSc2ccc(F)cc2)cc(C)c1OC(=S)N(C)C,2,1,-9,2,1,·,·
C[C@H]1CCC(=O)N([C@H](COc2ccccc2)Cc2ccccc2)CC1,-3,2,-40,11*,-15,-9,-3
O=C(CCN1C(=O)C2C3C=CC(C3)C2C1=O)NC1CCCCC1 (configuration not stated),-4,-4,-3,1,0,·,·
CC(C)(C)OC(=O)CNC(=O)c1[nH]cnc1C(=O)Nc1ccc(CNC(=O)OC(C)(C)C)cc1,-6,13*,·,7,-2,-1,-2
COc1cc2c(cc1NC(=O)/C=C/c1cc(OC)c(OC)c(OC)c1)oc1ccccc12,0,-161,-3,-141,0,·,·
CC(C)(C)OC(=O)N[C@H](C(=O)OC(C)(C)C)c1ccc2c(c1)OCO2,7,4,·,10*,3,3,-3
COc1ccccc1NC(=O)Cn1c(=O)n(C)c(=O)c2sc3c(c21)COC(C)(C)C3,0,2,-17,13*,-7,-5,1
CC(C)CN(C(=O)CN1CCOCC1)c1c(N)n(CC(C)C)c(=O)[nH]c1=O,2,2,1,-3,3,·,·
SMILES,DDE Tn6 FP inh,PLC-beta3 inh,DNA FID counter,PLCg1 inh,DDE Tn7 FP inh,PLCg1 ctr,PLCb3 confirm
COC(=O)c1ccc(CSc2nnc(C)s2)cc1,-4,11*,-7,3,-8,-3,0
COc1ccccc1-c1cnnc(N/N=C/c2ccc(-c3cccc(Br)c3)o2)n1,-8,1,-4,12*,0,8,5
Cc1nc2n(n1)CC(O)CS2 (configuration not stated),3,4,2,4,2,·,·
CN(Cc1ccccc1)C(=O)c1ccc(NC(=O)Cc2ccc(NC(=O)C3CCCN(C(=O)C4CCCCC4)C3)cc2)cc1 (configuration not stated),1,3,·,7,-2,·,·
Cc1ccc(S(=O)(=O)c2c(C)cc(C)nc2Cl)c(C)c1,3,-1,-21,11*,6,-3,-3
COc1ccc(Cl)cc1S(=O)(=O)NCc1nc2nc(C)cc(C)n2n1,5,-1,-8,1,4,·,·
O=C(Nn1c(C2CCC2)nc2ccccc2c1=O)c1cccs1,3,15*,-9,9,-4,-6,-4
O=C(N(Cc1ccccc1)c1ccccn1)C12CC3CC(CC(C3)C1)C2,3,2,-21,1,-3,·,·
O=C(NCC(c1ccccc1)c1ccccc1)[C@H](Cc1ccccc1)NC1(C(=O)NC2CCCCC2)CCCCCC1,3,1,·,0,1,·,·
CC12CCC3C(C1)C(C(=O)O2)C(=O)OC3(C)C (configuration not stated),5,-8,·,0,6,·,·
COc1ccc(C2c3c(-c4ccccc4)n[nH]c3C(=O)N2c2ccc(C(=O)O)cc2)cc1 (configuration not stated),-2,6,-37,11*,0,-4,-5
O=C(NCc1ccco1)C(c1ccccc1)N(C(=O)Cc1cccs1)c1cccnc1 (configuration not stated),-7,1,-13,3,4,·,·
COc1ccc(N2CCN(S(=O)(=O)/C=C/c3ccccc3)CC2)cc1,-5,1,-6,-1,2,·,·
Cc1nnc(N/N=C/c2ccccc2C(F)(F)F)n1N,-5,0,5,5,0,·,·
CC(C)CNC(=O)CSc1n[nH]c(=O)n1CCc1ccccc1,1,-2,-5,13*,-5,-1,-2
CC(C)CC(=O)Nc1cccc(NC(=O)CC(C)C)n1,0,-3,-2,10*,9,-8,-7
CCCCNC(=O)CCn1nc(-c2ccccc2)ccc1=O,4,4,-3,-4,10,·,·
COc1ccc(S(=O)(=O)N2CCN(CC(=O)Nc3cccc(OC)c3)CC2)cc1,-3,-8,-28,1,-1,·,·
CCCCN(CCCC)Cc1cc(=O)oc2cc(OC)ccc12,-6,-218,·,-152,2,·,·
